Values after ≈ are worked out from the molar mass of the structure shown. Active and inactive are the calls of the source. The calls are words filed in the database; no cut-off is given here.

The target of data set [1] is Serotransferrin (Homo sapiens) (UniProt P02787). Kind of data set: Inhibition of [59Fe] uptake from [59Fe]transferrin in human SK-N-MC cells at 50 uM after 3 hrs relative to relative to desferrioxamine B. The class given is cell-based. A digest of the protocol:
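SK-N-MC cells incubated with 59Fe-Tf (0.75 μM) plus chelator (50 μM), 3 h at 37 °C; washed four times in ice-cold PBS, then Pronase (1 mg/mL) 30 min at 4 °C. Pronase-insensitive pellet after centrifugation taken as internalized 59Fe, expressed as % of untreated control. Mean ± SD, three experiments, triplicate determinations each.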

The subject of data set [2] is SK-N-MC. Kind of data set: Induction of [59Fe] mobilization in human SK-N-MC cells prelabeled with [59Fe]transferrin at 50 uM after 3 hrs relative to untreated control. Type of data set: functional. A digest of the protocol: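 Cells prelabeled with 59Fe-Tf (0.75 μM), 3 h, 37 °C; washed four times in ice-cold PBS, then exposed to chelator (50 μM) 3 h at 37 °C. Medium removed by Pasteur pipet; gamma counting of cell pellet and supernatant gives released 59Fe as % of cellular 59Fe. Mean ± SD, three experiments, triplicate determinations each.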

Data set [3] in a line: Partition coefficient, log P by RP-HPLC. The class given is physicochemical. The note with it: octanol/water.
Data set [4] is described as follows: Toxicity in human SK-N-MC cells by MTT method. Type of data set: cell-based. The procedure, abridged:
(§1)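 MTT proliferation assay giving IC50; MTT colour checked proportional to viable cell number by Trypan blue (SK-N-MC) or total cell protein (MDCK II). SK-N-MC grown as in earlier work; MDCK II cultured by standard procedures.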

A short description of data set [5]: Partition coefficient, log P by shake flask method. The class given is physicochemical. The settings on record: octanol/water.
The nature of data set [6]: Toxicity in MDCK cells by MTT method. Type of data set: cell-based, Canis lupus familiaris. The note with it: dog. The procedure, abridged: as §1
The target of data set [7] is Serotransferrin (Homo sapiens) (UniProt P02787). The experiment in a line: Inhibition of [59Fe] uptake from [59Fe]transferrin in human SK-N-MC cells assessed as at 50 uM after 3 hrs relative to untreated control; values are per cent of control.
Sequence of Serotransferrin (Homo sapiens) (P02787 whole entry): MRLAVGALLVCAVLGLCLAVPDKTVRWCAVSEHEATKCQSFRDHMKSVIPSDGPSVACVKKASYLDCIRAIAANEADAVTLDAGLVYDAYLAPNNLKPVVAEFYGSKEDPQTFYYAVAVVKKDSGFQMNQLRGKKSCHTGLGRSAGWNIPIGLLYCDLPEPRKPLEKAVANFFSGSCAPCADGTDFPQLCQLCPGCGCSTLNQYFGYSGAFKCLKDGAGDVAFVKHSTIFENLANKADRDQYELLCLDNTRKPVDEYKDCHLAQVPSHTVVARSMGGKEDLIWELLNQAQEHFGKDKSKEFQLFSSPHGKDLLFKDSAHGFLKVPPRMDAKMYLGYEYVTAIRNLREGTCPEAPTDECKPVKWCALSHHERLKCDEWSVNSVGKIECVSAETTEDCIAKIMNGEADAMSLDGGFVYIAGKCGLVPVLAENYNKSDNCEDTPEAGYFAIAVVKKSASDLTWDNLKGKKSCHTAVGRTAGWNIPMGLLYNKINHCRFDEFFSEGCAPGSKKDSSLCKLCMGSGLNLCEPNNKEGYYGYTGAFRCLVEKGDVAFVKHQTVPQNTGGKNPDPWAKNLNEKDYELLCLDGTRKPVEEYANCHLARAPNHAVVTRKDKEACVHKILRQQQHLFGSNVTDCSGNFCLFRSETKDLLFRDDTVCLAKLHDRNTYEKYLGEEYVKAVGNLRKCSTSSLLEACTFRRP
A short description of data set [8]: Solubility in water. The class given is physicochemical.
The subject of data set [9] is SK-N-MC. Kind of data set: Induction of [59Fe] mobilization in human SK-N-MC cells prelabeled with [59Fe]transferrin at 50 uM after 3 hrs relative to desferrioxamine B. Type of data set: functional. The procedure, abridged: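 Cells were prelabeled with 59Fe-Tf (0.75 μM) for 3 h at 37 °C, washed four times with ice-cold PBS, then exposed to chelator (50 μM) for 3 h at 37 °C. Released 59Fe in the medium and cell-pellet 59Fe were counted by γ-counter. DFOB was run in parallel. Data are mean ± SD of three experiments, each with triplicate determinations.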

Consider `CC(=O)N(O)CCCCCNC(=O)CCC(=O)N(O)CCCCCNC(=O)CCC(=O)N(O)CCCCCNC(=O)c1ccc(-n2nc(-c3ccccc3O)nc2-c2ccccc2O)cc1`, for which the inhibition entry in [1] was “Active”. Further, the outcome in data set [2] was Active. The logP is 3.02 in data set [3] and 2.17 in data set [5]. In addition, the IC50 in data set [4] is 20.6 µM; in data set [6], 23.4 µM.
As to `CC(=O)N(O)CCCCCNC(=O)CCC(=O)N(O)CCCCCNC(=O)CCC(=O)N(O)CCCCCNC(=O)C12CC3CC(CC(O)(C3)C1)C2`, the result in data set [2] was inactive. For the same compound, the figures for the logP in data set [3] and in data set [5] were -0.11 and 0.29, respectively. Moreover, the figures for the IC50 in [4] and in data set [6] were more than 200 µM and more than 100 µM, respectively.
Consider `CN(C)C(=S)NN=C(c1ccccn1)c1ccccn1`, for which the residual activity in data set [7] came out at 12%.
Consider `CC(=O)N(O)CCCCCNC(=O)CCC(=O)N(O)CCCCCNC(=O)CCC(=O)N(O)CCCCCNC(=O)Cn1ccc(=O)c(O)c1C`, for which the logP in [3] was -1.16; in data set [5] it was -1.29. For the same compound, the IC50 in data set [4] was more than 200 µM; in data set [6] it was more than 300 µM.
On to `c1ccc2ccccc2c1`, for which the logP in data set [5] stood at 3.32.
Same read-out and setting: for `c1ccc2c(c1)oc1ccccc12` [DIBENZOFURAN] the value was 4.04.
`COC(=O)c1ccccc1C(=O)OC` [DIMETHYL PHTHALATE]: the logP in [5] came out at 1.61.
Consider `CC(=O)N(O)CCCCCNC(=O)CCC(=O)N(O)CCCCCNC(=O)CCC(=O)N(O)CCCCCN` [DEFEROXAMINE], for which the solubility in data set [8] was 400 mM (≈ 224 mg/mL). In data set [7], the residual activity was determined as 87%. This compound also gave an Activity in [2] of 12%. Moreover, the figures for the IC50 in data set [4] and in data set [6] were 16 µM and 9.49 µM, respectively.
For `CC(=O)N(O)CCCCCNC(=O)CCC(=O)N(O)CCCCCNC(=O)CCC(=O)N(O)CCCCCNC(=O)C12CC3CC(CC(C3)C1)C2`, the inhibition result in data set [1] was “Active”. The “fold change (FC)” value in data set [9] is 2.2. Moreover, the results for the logP in data set [3] and in data set [5] were 1.29 and 2.11, respectively. In addition, the results for the IC50 in data set [4] and in [6] were 174 µM and 119 µM, respectively.
Take `Cc1c(O)c(=O)ccn1C` [DEFERIPRONE]: the outcome in data set [2] was inactive. Besides, the IC50 in [4] stood at 166 µM. This compound gave a logP in [5] of -1.02.
As for `CC(=O)N(O)CCCCCNC(=O)CCC(=O)N(O)CCCCCNC(=O)CCC(=O)N(O)CCCCCNC(=O)C12CC3CC(C)(CC(C)(C3)C1)C2`, the inhibition result in data set [1] is “Active”. Further, the “fold change (FC)” value in [9] is given as 3. The residual activity in [7] stood at 18%. Moreover, the logP amounted to 1.95 in data set [3] and 2.92 in data set [5]. Further, the figures for the IC50 in [4] and in [6] were 92.4 µM and 163 µM, respectively.
On to `O=C(O)c1ccc(-n2nc(-c3ccccc3O)nc2-c2ccccc2O)cc1` [DEFERASIROX], for which the residual activity in data set [7] worked out at 39%. In data set [4], this compound returned an IC50 of 20.5 µM. In addition, the logP in data set [5] amounted to 3.8.
In the case of `CC(=O)N(O)CCCCCNC(=O)CCC(=O)N(O)CCCCCNC(=O)CCC(=O)N(O)CCCCCNC(=O)COc1ccc(C)cc1`, the inhibition result in data set [1] is “Active”. For the same compound, in [2], the outcome was Active. For the same compound, the logP turned out to be 0.93 in [3] and 1.68 in data set [5]. Moreover, the IC50 in data set [4] was more than 200 µM; in [6] it was more than 150 µM.
For the compound `CC(=O)N(O)CCCCCNC(=O)CCC(=O)N(O)CCCCCNC(=O)CCC(=O)N(O)CCCCCNC(=O)CC12CC3CC(CC(C3)C1)C2`, the inhibition result in data set [1] is “Active”. In addition, the “fold change (FC)” value in [9] is listed as 2.8. Moreover, the logP in data set [3] is 1.47; in [5], 2.21. Moreover, the IC50 in [4] is 167 µM; in [6], 226 µM.

Values taken from ChEMBL document CHEMBL1159065, “Conjugates of desferrioxamine B (DFOB) with derivatives of adamantane or with orally available chelators as potential agents for treating iron overload” (J Med Chem, 2010).
